Assay outcomes as filed in PubChem.
The full list was thinned out, with hits kept by preference.
Xi reactivation: activators of inactive X chromosome reactivation, primary screen, imaging, XiGFP fibroblasts, GFP high-content imaging, set 2; activation, % at 7.58 µM; actives 0.055% (n = 360,000); AID 743238, 2013; XiGFP mouse fibroblasts, % GFP-positive cells imaging, 3 d; cells co-treated with 5-aza-dC sensitizer; scaled so ellipticine positive control = 100%;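 active = mean normalized replicate activation at least 10% and every replicate at or above 10%; inconclusive = only one of the two criteria met; inactive = mean below 10% and not all replicates reach 10%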
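System: XiGFP fibroblasts, SV40-immortalized. Medium: DMEM plus 5-aza-dC sensitizer. Doses: single point. Timing: 3 d treatment, 15 min room-temperature fixation. Control set: ellipticine 6 µM.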
Myeloid diff 2: induction of myeloid progenitor differentiation, primary screen, cell-based, flow cytometry, MLPCN library; ER-HoxA9 myeloid progenitors, lysozyme-GFP differentiation; calls only at 10 µM; actives 1% (n = 360,000);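 active = normalized GFP-positive differentiation at or above the plate's own cutoff, the solvent-only control mean plus 3 SD; inconclusive = no clear call, values can overlap the other calls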;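 note: cells exposed to compound for four days before flow analysis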
ABCB6 inh MLPCN: ABCB6 transporter inhibitors, primary screen, K562-ABCB6 cells, flow cytometry, MLPCN library; K562-ABCB6 porphyrin accumulation, 1 h; stronger effect = lower value; AID 602162, 2011; actives 0.19% (n = 360,000); fluorescence ratio to DMSO, % at 10 µM; ATP-binding cassette sub-family B member 6 (Homo sapiens), Q9NP58;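 active = fluorescence ratio to DMSO below 75%, the collection mean minus 3 SD; inconclusive = too few cells collected in the well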;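 note: signal is porphyrin accumulated inside mitochondria; lower ratio means ABCB6 inhibition with less porphyrin fluorescence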
Target sequence (Q9NP58 whole entry, looked up): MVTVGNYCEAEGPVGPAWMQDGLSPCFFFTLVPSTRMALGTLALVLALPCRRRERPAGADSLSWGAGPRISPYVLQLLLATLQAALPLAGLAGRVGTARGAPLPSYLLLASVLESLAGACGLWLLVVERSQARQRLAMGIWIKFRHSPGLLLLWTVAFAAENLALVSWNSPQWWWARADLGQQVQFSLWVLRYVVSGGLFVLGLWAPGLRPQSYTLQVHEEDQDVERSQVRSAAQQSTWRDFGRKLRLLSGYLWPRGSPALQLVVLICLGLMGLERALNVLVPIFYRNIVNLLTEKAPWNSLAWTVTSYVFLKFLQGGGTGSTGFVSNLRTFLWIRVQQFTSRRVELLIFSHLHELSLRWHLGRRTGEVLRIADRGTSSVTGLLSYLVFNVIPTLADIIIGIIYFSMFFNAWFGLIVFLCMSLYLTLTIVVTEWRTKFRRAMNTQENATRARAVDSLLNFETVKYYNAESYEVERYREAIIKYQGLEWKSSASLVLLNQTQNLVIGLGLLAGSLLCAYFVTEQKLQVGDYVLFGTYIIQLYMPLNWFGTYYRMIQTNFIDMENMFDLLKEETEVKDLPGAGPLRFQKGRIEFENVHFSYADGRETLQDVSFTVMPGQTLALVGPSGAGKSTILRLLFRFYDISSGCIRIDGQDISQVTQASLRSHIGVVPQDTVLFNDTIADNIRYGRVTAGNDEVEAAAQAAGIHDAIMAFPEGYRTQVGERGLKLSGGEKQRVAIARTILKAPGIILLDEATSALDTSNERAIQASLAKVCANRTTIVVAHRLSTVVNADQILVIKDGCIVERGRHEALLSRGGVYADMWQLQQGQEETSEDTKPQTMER
Each line names hits and unclear results; the compound was inactive in the other large screens.

O=C1C(=Cc2ccco2)CCC1=Cc1ccco1	none
O=C(C[C@H]1CC[C@H](NC(=O)Nc2ccccc2F)[C@H](CO)O1)NCc1ccc(-c2ccccc2)cc1	none (no result: Myeloid diff 2, ABCB6 inh MLPCN)
COc1ccc(N2CCN(C(=O)COC(=O)/C=C/c3ccc(C(F)(F)F)cc3)CC2)cc1	Myeloid diff 2 active
COc1ccccc1-c1nc(-c2ccc(C)nc2OC)no1	none (no result: Xi reactivation)
CCOC(=O)C1=C(CSc2nc(CC)c(C)cc2C#N)OC(N)=C(C#N)C1c1ccccc1 (stereo not given)	none (no result: Xi reactivation)
Cc1cc(C)c(C(=O)COC(=O)Cn2cnnn2)cc1C	none (no result: Xi reactivation)
Cc1ccc(/C(=N/Nc2ncnc3ccccc23)C(=O)O)cc1	none
CCc1ccc(CNC(=O)C2CCCN(S(=O)(=O)N3CC(C)CC(C)C3)C2)cc1 (stereo not given)	Myeloid diff 2 active
Cc1cc2c(SCc3ccccc3Cl)nc(N)nc2nc1C	Myeloid diff 2 active
CC(=O)Nc1ccc(NS(=O)(=O)c2ccc3ccccc3c2)cc1	Myeloid diff 2 active (no result: Xi reactivation)
CCc1cnc(N2[C@H](C#N)[C@H](c3ccc(C#CC(C)C)cc3)[C@H]2CO)s1	none (no result: Myeloid diff 2, ABCB6 inh MLPCN)
COc1ccc(-c2cc(=O)c3cc(OC)ccc3[nH]2)cc1	Myeloid diff 2 active (no result: Xi reactivation)
COc1ccc(N2CCN(C(=O)COC(=O)c3ccco3)CC2)cc1	Myeloid diff 2 active
COc1ccc(NC(=S)N2CCC(NC(=O)c3ccc(F)cc3)CC2)cc1	none
N#C/C(=C\c1ccc(-c2ccc(C(=O)O)cc2)o1)c1nc2ccccc2[nH]1	Myeloid diff 2 active
C=CCOc1cccc(C2C(C(=O)c3ccco3)=C(O)C(=O)N2Cc2cccnc2)c1 (stereo not given)	none
CC(C)C#Cc1ccc([C@H]2[C@@H](CO)N3C(=O)CN(C(=O)c4ccccn4)C[C@H]23)cc1	none (no result: Myeloid diff 2, ABCB6 inh MLPCN)
C[C@@H]1CN([C@@H](C)CO)C(=O)c2cc(NC(=O)Cn3cnnn3)ccc2O[C@H]1CN(C)Cc1ccncc1	none (no result: Myeloid diff 2, ABCB6 inh MLPCN)
COc1cccc(C=C2SC(=S)N(Cc3ccco3)C2=O)c1OC	none (no result: Myeloid diff 2, ABCB6 inh MLPCN)
CC1(c2ccc3c(c2)OCCO3)NC(=O)N(CC(=O)Nc2ccccc2SCC#N)C1=O (stereo not given)	Myeloid diff 2 active
Cc1ccc(-c2csc3nnc(SCC(=O)NCc4ccc5c(c4)OCO5)n23)cc1	none (no result: Xi reactivation)
COc1ccc(NS(=O)(=O)c2cc(N/C(=N\S(=O)(=O)c3ccccc3)c3ccc(F)cc3)ccc2Cl)cc1	Myeloid diff 2 active
CCCCN(CCCC)S(=O)(=O)c1ccc(NS(=O)(=O)c2ccc(NC(C)=O)cc2)cc1	none (no result: Xi reactivation)
O=C(C1CCCC1)N1CC2(C1)[C@H](c1ccccc1)[C@@H](CO)N2Cc1cncnc1	none (no result: Myeloid diff 2, ABCB6 inh MLPCN)
COc1cc(C2C(C#N)=C(N)N(c3ccc(F)cc3)C3=C2S(=O)(=O)CC3)ccc1O (stereo not given)	Myeloid diff 2 active
COc1ccc(NC(=O)N(C)C[C@H]2Oc3c(NC(=O)Nc4ccc5c(c4)OCO5)cccc3C(=O)N([C@@H](C)CO)C[C@H]2C)cc1	none (no result: Myeloid diff 2, ABCB6 inh MLPCN)
COc1ccc(C2=NOC(C(=O)N3CCCc4ccccc43)C2)cc1 (stereo not given)	none (no result: Xi reactivation)
CC(/C=C/c1ccc(N(C)C)cc1)=N\N=C1\NC(=O)CC(C(=O)Nc2ccccc2)S1 (stereo not given)	none
COc1ccc2c3c([nH]c2c1)[C@H](CO)N(Cc1ccccc1F)CC31CN(S(C)(=O)=O)C1	none (no result: Myeloid diff 2, ABCB6 inh MLPCN)
COc1ccc(NC(=O)Nc2ccc3c(c2)C(=O)N([C@H](C)CO)C[C@H](C)[C@H](CN(C)C)OCCCC[C@H](C)O3)cc1	none (no result: Myeloid diff 2, ABCB6 inh MLPCN)
CC(=O)c1cccc(-c2ccnc3c2CC(C(=O)Nc2cccnc2)O3)c1 (stereo not given)	none
CC(C)NC(=O)N1CC2(C1)[C@@H](c1ccccc1)[C@@H](CO)N2C(=O)C1CCCC1	none (no result: Myeloid diff 2, ABCB6 inh MLPCN)
COC(=O)c1ccccc1NC(=O)[C@@H]1CCC(=O)N1C1OC(=O)c2c1ccc(OC)c2OC (stereo not given in full)	Myeloid diff 2 active (no result: Xi reactivation)
CC(=O)c1cccc(NC(=O)C2Cc3c(-c4cccc(C(C)=O)c4)ccnc3O2)c1 (stereo not given)	none
O=C(C[C@H]1CC[C@@H](NC(=O)c2ccc3c(c2)OCO3)[C@H](CO)O1)NC1Cc2ccccc2C1	none (no result: Myeloid diff 2, ABCB6 inh MLPCN)
Cc1nc2c(C(=O)NCCC(C)C)c[nH]n2c(=O)c1Cl	none
Cc1ccccc1NC(=O)CN1C(=O)S/C(=C\c2ccc(-c3cc(C(=O)O)ccc3C)o2)C1=O	Xi reactivation 40
N#C/C(=C\c1ccc(N2CCOCC2)o1)c1nc2ccccc2[nH]1	Myeloid diff 2 active (no result: Xi reactivation)
COc1ccc(CCC(=O)OCC(=O)NCc2ccc3c(c2)OCO3)cc1	none
CC(/C=N\NC(=O)Cn1c(C)nc2ccccc21)=C\c1ccccc1	Myeloid diff 2 active (no result: Xi reactivation)
O=S(=O)(c1ccccc1)N1CCN(Cc2ccccc2)CC1	none
O=C(CCN1CCCCCC1)Nc1ccccc1F	none (no result: Xi reactivation)
COc1ccc(CN(C)C[C@@H]2Oc3ccc(NC(=O)CCC(F)(F)F)cc3C(=O)N([C@@H](C)CO)C[C@@H]2C)cc1	none (no result: Myeloid diff 2, ABCB6 inh MLPCN)
O=C(c1ccc(S(=O)(=O)Cc2cc(F)ccc2F)c([N+](=O)[O-])c1)N1CCCCC1	Myeloid diff 2 active
CC(C)NC(=O)Nc1ccc2c(c1)C(=O)N([C@@H](C)CO)C[C@H](C)[C@H](CN(C)C)OCCCC[C@@H](C)O2	none (no result: Myeloid diff 2, ABCB6 inh MLPCN)
COc1ccc(N2CCN(c3nc4c(c(=O)n(C)c(=O)n4C)n3Cc3ccccc3)CC2)cc1	none (no result: Xi reactivation)
O=C1/C(=C\c2ccc(O)c(O)c2)SC(=S)N1Cc1ccccc1	Myeloid diff 2 active
CCCC(=O)N(c1ccc(OCC)cc1)S(=O)(=O)c1ccc2c3c(cccc13)C(=O)N2C	Myeloid diff 2 active
COc1ccc(OCC(O)CN2C(=O)c3ccccc3C2=O)cc1 (stereo not given)	Myeloid diff 2 active
CCOC(=O)C1=C(CSc2nc(-c3ccccc3)ccc2C#N)OC(N)=C(C#N)C1c1ccc(OC)cc1 (stereo not given)	Myeloid diff 2 active (no result: Xi reactivation)
C[C@@H]1CN([C@@H](C)CO)C(=O)c2cccc(NC(=O)c3ccc(-c4nccs4)cc3)c2O[C@H]1CN(C)S(=O)(=O)c1cn(C)cn1	none (no result: Myeloid diff 2, ABCB6 inh MLPCN)
C(=C/c1nccc2c1[nH]c1ccccc12)/c1ccc2c(c1)OCO2	Myeloid diff 2 active
Cc1ccc(S(=O)(=O)Nc2ccc3c(c2)C(=O)N([C@@H](C)CO)C[C@H](C)[C@H](CN(C)C(=O)Nc2ccccc2)OCCCC[C@@H](C)O3)cc1	none (no result: Myeloid diff 2, ABCB6 inh MLPCN)
Nc1cc2c3c(cccc3c1)C(=O)N(CCN1CCCC1)C2=O	Myeloid diff 2 active
CCCNCc1cc(OC)c(OCCC)cc1Cl	Myeloid diff 2 active (no result: Xi reactivation)
C[C@H]1CN([C@@H](C)CO)C(=O)c2cc(-c3ccccc3F)cnc2O[C@H]1CN(C)C(=O)C1CCC1	none (no result: Myeloid diff 2, ABCB6 inh MLPCN)
COc1cc(/C=c2\sc3n(c2=O)CCCN=3)ccc1O	none (no result: Xi reactivation)
COc1ccc(NC(=O)N(C)C[C@@H]2Oc3ccc(NC(=O)Nc4ccccc4)cc3C(=O)N([C@H](C)CO)C[C@@H]2C)cc1	none (no result: Myeloid diff 2, ABCB6 inh MLPCN)
Cn1c(O)c(N=Nc2ccccc2[N+](=O)[O-])c2ccccc21	none
Cc1cc(C)c2nc3sc(=Cc4ccc(-c5ccccc5C(=O)O)o4)c(=O)n3c2c1	none
CCOC(=O)c1[nH]c2ccc(Cl)cc2c1NC(=O)/C=C/c1ccc2c(c1)OCO2	none
CC1(c2ccc3c(c2)OCCO3)NC(=O)N(CC(=O)Nc2ccccc2)C1=O (stereo not given)	none
